Key:
[1] = Cytotoxicity against human H1299 cells assessed as cell growth at 1 uM after 48 hrs by MTT assay; assay type: functional; conditions: NCI-H1299, 48 h, read-out: Activity
How it was run: (§1)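 H1299 non-small lung cancer cells were grown in RPMI 1640 with 10% FBS and penicillin/streptomycin at 37 °C in 5% CO2. About 2×10³ cells were seeded per well and held 24 h, then washed with PBS and given fresh medium. Compound, freshly dissolved in DMSO and diluted in complete medium, was added for 48 h. MTT was read at 550 nm after SDS/DMF lysis at 37 °C for 16 h. Values are from three experiments, untreated = 100%, ±SD.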

[2] = Cytotoxicity against human H1299 cells assessed as cell growth at 10 uM after 48 hrs by MTT assay; assay type: functional; conditions: NCI-H1299, 48 h, read-out: Activity; how it was run: as §1
CCRF-CEM = assay: Cytotoxicity against human CCRF-CEM cells assessed as cell growth at 10 uM relative to control; assay type: functional; conditions: read-out: Activity
How it was run: (§2)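 Single-concentration screen in the NCI 60 human tumour cell line panel covering nine cancer types. Values are the mean growth percentage of compound-treated cells, with untreated control cells set as 100%.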

HL-60(TB) = assay: Cytotoxicity against human HL-60(TB) cells assessed as cell growth at 10 uM relative to control; assay type: functional; conditions: read-out: Activity
How it was run: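 Tested in the NCI 60 human tumour cell line panel, covering nine cancer cell types, at a single concentration. The value is the mean growth percentage of treated cells, with untreated control cells taken as 100%.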

K562 = assay: Cytotoxicity against human K562 cells assessed as cell growth at 10 uM relative to control; assay type: functional; conditions: read-out: Activity; how it was run: as §2
MOLT-4 = assay: Cytotoxicity against human MOLT4 cells assessed as cell growth at 10 uM relative to control; assay type: functional; conditions: read-out: Activity; how it was run: as §2
RPMI-8226 = assay: Cytotoxicity against human RPMI8226 cells assessed as cell growth at 10 uM relative to control; assay type: functional; conditions: read-out: Activity; how it was run: as §2
A549 = assay: Cytotoxicity against human A549 cells assessed as cell growth at 10 uM relative to control; assay type: functional; conditions: read-out: Activity; how it was run: as §2
NCI-H226 = assay: Cytotoxicity against human NCI-H226 cells assessed as cell growth at 10 uM relative to control; assay type: functional; conditions: read-out: Activity; how it was run: as §2
NCI-H23 = assay: Cytotoxicity against human NCI-H23 cells assessed as cell growth at 10 uM relative to control; assay type: functional; conditions: read-out: Activity; how it was run: as §2
NCI-H322M = assay: Cytotoxicity against human NCI-H322M cells assessed as cell growth at 10 uM relative to control; assay type: functional; conditions: read-out: Activity; how it was run: as §2
NCI-H460 = assay: Cytotoxicity against human NCI-H460 cells assessed as cell growth at 10 uM relative to control; assay type: functional; conditions: read-out: Activity; how it was run: as §2
COLO 205 = assay: Cytotoxicity against human COLO205 cells assessed as cell growth at 10 uM relative to control; assay type: functional; conditions: read-out: Activity; how it was run: as §2
HCC 2998 = assay: Cytotoxicity against human HCC2998 cells assessed as cell growth at 10 uM relative to control; assay type: functional; conditions: read-out: Activity; how it was run: as §2
HCT-116 = assay: Cytotoxicity against human HCT116 cells assessed as cell growth at 10 uM relative to control; assay type: functional; conditions: read-out: Activity; how it was run: as §2
HCT-15 = assay: Cytotoxicity against human HCT15 cells assessed as cell growth at 10 uM relative to control; assay type: functional; conditions: read-out: Activity; how it was run: as §2
HT-29 = assay: Cytotoxicity against human HT-29 cells assessed as cell growth at 10 uM relative to control; assay type: functional; conditions: read-out: Activity; how it was run: as §2
SW-620 = assay: Cytotoxicity against human SW620 cells assessed as cell growth at 10 uM relative to control; assay type: functional; conditions: read-out: Activity
How it was run: (§3)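 Run in the NCI 60-cell human tumour panel. Cells were exposed to 10 µM compound, and growth was given as a percentage of untreated control cells set to 100%.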

BT-549 = assay: Cytotoxicity against human BT549 cells assessed as cell growth at 10 uM relative to control; assay type: functional; conditions: read-out: Activity; how it was run: as §2
[3] = Cytotoxicity against human Hs 578T cells assessed as cell growth at 10 uM relative to control; assay type: functional; conditions: read-out: Activity; how it was run: as §2
MCF7 = assay: Cytotoxicity against human MCF7 cells assessed as cell growth at 10 uM relative to control; assay type: functional; conditions: read-out: Activity; how it was run: as §2
MDA-MB-435 = assay: Cytotoxicity against human MDA-MB-435 cells assessed as cell growth at 10 uM relative to control; assay type: functional; conditions: read-out: Activity; how it was run: as §2
MDA-MB-468 = assay: Cytotoxicity against human MDA-MB-468 cells assessed as cell growth at 10 uM relative to control; assay type: functional; conditions: read-out: Activity; how it was run: as §2
T47D = assay: Cytotoxicity against human T47D cells assessed as cell growth at 10 uM relative to control; assay type: functional; conditions: read-out: Activity; how it was run: as §3
OVCAR-4 = assay: Cytotoxicity against human OVCAR4 cells assessed as cell growth at 10 uM relative to control; assay type: functional; conditions: read-out: Activity; how it was run: as §2
[4] = Cytotoxicity against human 786-O cells assessed as cell growth at 10 uM relative to control; assay type: functional; conditions: 786-0, read-out: Activity; how it was run: as §2
A498 = assay: Cytotoxicity against human A498 cells assessed as cell growth at 10 uM relative to control; assay type: functional; conditions: read-out: Activity; how it was run: as §2
ACHN = assay: Cytotoxicity against human ACHN cells assessed as cell growth at 10 uM relative to control; assay type: functional; conditions: read-out: Activity; how it was run: as §2
TK-10 = assay: Cytotoxicity against human TK10 cells assessed as cell growth at 10 uM relative to control; assay type: functional; conditions: read-out: Activity; how it was run: as §3
UO-31 = assay: Cytotoxicity against human UO31 cells assessed as cell growth at 10 uM relative to control; assay type: functional; conditions: read-out: Activity; how it was run: as §3
LOX IMVI = assay: Cytotoxicity against human LOXIMVI cells assessed as cell growth at 10 uM relative to control; assay type: functional; conditions: read-out: Activity; how it was run: as §2
M14 = assay: Cytotoxicity against human M14 cells assessed as cell growth at 10 uM relative to control; assay type: functional; conditions: read-out: Activity; how it was run: as §2
Malme-3M = assay: Cytotoxicity against human MALME-3M cells assessed as cell growth at 10 uM relative to control; assay type: functional; conditions: read-out: Activity; how it was run: as §2
SK-MEL-2 = assay: Cytotoxicity against human SK-MEL-2 cells assessed as cell growth at 10 uM relative to control; assay type: functional; conditions: read-out: Activity; how it was run: as §2
UACC-62 = assay: Cytotoxicity against human UACC62 cells assessed as cell growth at 10 uM relative to control; assay type: functional; conditions: read-out: Activity; how it was run: as §3
DU-145 = assay: Cytotoxicity against human DU145 cells assessed as cell growth at 10 uM relative to control; assay type: functional; conditions: read-out: Activity; how it was run: as §2
PC-3 = assay: Cytotoxicity against human PC3 cells assessed as cell growth at 10 uM relative to control; assay type: functional; conditions: read-out: Activity; how it was run: as §2
SF-268 = assay: Cytotoxicity against human SF268 cells assessed as cell growth at 10 uM relative to control; assay type: functional; conditions: read-out: Activity; how it was run: as §2
SF-295 = assay: Cytotoxicity against human SF295 cells assessed as cell growth at 10 uM relative to control; assay type: functional; conditions: read-out: Activity; how it was run: as §2
SNB-19 = assay: Cytotoxicity against human SNB19 cells assessed as cell growth at 10 uM relative to control; assay type: functional; conditions: read-out: Activity; how it was run: as §3
SNB-75 = assay: Cytotoxicity against human SNB75 cells assessed as cell growth at 10 uM relative to control; assay type: functional; conditions: read-out: Activity; how it was run: as §3
[5] = Inhibition of human TERT expression in H1299 cells at 1 uM after 24 hrs by secreted alkaline phosphatase reporter gene assay relative to control; values are per cent of control; conditions: NCI-H1299
[6] = Inhibition of human TERT expression in H1299 cells at 10 uM after 24 hrs by secreted alkaline phosphatase reporter gene assay relative to control; values are per cent of control; conditions: NCI-H1299

`COC(=O)CNCC(=O)Nc1cccc2c1C(=O)c1c(NC(=O)CNCC(=O)OC)cccc1C2=O` showed a growth at 1 µM [1] of 84%, a growth at 10 µM [2] of 86% and a growth at 10 µM (CCRF-CEM) of 64.4%. The growth at 10 µM (HL-60(TB)) was 107%, the growth at 10 µM (K562) was 97.1% and the growth at 10 µM (MOLT-4) was 83.8%. The growth at 10 µM (RPMI-8226) was 37.4%, the growth at 10 µM (A549) was 94.3% and the growth at 10 µM (NCI-H226) was 84.6%. It also gave a growth at 10 µM (NCI-H23) of 95.2%, a growth at 10 µM (NCI-H322M) of 94.5% and a growth at 10 µM (NCI-H460) of 95.1%. The growth at 10 µM (COLO 205) was 102%, the growth at 10 µM (HCC 2998) was 106% and the growth at 10 µM (HCT-116) was 96.4%. The growth at 10 µM (HCT-15) was 94.3%, the growth at 10 µM (HT-29) was 96.3% and the growth at 10 µM (SW-620) was 109%. For the same molecule, the growth at 10 µM (BT-549) was 99.9%, the growth at 10 µM [3] was 104% and the growth at 10 µM (MCF7) was 89.5%. For the same molecule, the growth at 10 µM (MDA-MB-435) was 102%, the growth at 10 µM (MDA-MB-468) was 83.8% and the growth at 10 µM (T47D) was 83.8%. The growth at 10 µM (OVCAR-4) was 87.7%, the growth at 10 µM [4] was 103% and the growth at 10 µM (A498) was 85.2%. For the same molecule, the growth at 10 µM (ACHN) was 90.7%, the growth at 10 µM (TK-10) was 84.9% and the growth at 10 µM (UO-31) was 88.9%. For the same molecule, the growth at 10 µM (LOX IMVI) was 88.2%, the growth at 10 µM (M14) was 113% and the growth at 10 µM (Malme-3M) was 102%. For the same molecule, the growth at 10 µM (SK-MEL-2) was 107%, the growth at 10 µM (UACC-62) was 90.3% and the growth at 10 µM (DU-145) was 107%. For the same molecule, the growth at 10 µM (PC-3) was 76.6%, the growth at 10 µM (SF-268) was 100% and the growth at 10 µM (SF-295) was 97.2%. For the same molecule, the growth at 10 µM (SNB-19) was 95.3%, the growth at 10 µM (SNB-75) was 89.9% and the level, % of control [5] was 111%. For the same molecule, the level, % of control [6] was 93%.

Molecule `CCN(CC)CC(=O)Nc1cccc2c1C(=O)c1c(NC(=O)CN(CC)CC)cccc1C2=O` has a growth at 1 µM [1] of 86%, a growth at 10 µM [2] of 78% and a growth at 10 µM (CCRF-CEM) of 84.6%. For the same molecule, the growth at 10 µM (HL-60(TB)) was 94.7%, the growth at 10 µM (K562) was 106% and the growth at 10 µM (MOLT-4) was 91.2%. The growth at 10 µM (RPMI-8226) was 68.5%, the growth at 10 µM (A549) was 91.7% and the growth at 10 µM (NCI-H226) was 85.5%. The growth at 10 µM (NCI-H23) was 97.1%, the growth at 10 µM (NCI-H322M) was 93.8% and the growth at 10 µM (NCI-H460) was 97.2%. The growth at 10 µM (COLO 205) was 114%, the growth at 10 µM (HCC 2998) was 103% and the growth at 10 µM (HCT-116) was 84.2%. For the same molecule, the growth at 10 µM (HCT-15) was 93.4%, the growth at 10 µM (HT-29) was 101% and the growth at 10 µM (SW-620) was 104%. For the same molecule, the growth at 10 µM (BT-549) was 97.4%, the growth at 10 µM [3] was 111% and the growth at 10 µM (MCF7) was 88.7%. It also gave a growth at 10 µM (MDA-MB-435) of 103%, a growth at 10 µM (MDA-MB-468) of 86.6% and a growth at 10 µM (T47D) of 84.8%. The growth at 10 µM (OVCAR-4) was 91.3%, the growth at 10 µM [4] was 86.4% and the growth at 10 µM (A498) was 93.3%. For the same molecule, the growth at 10 µM (ACHN) was 91.9%, the growth at 10 µM (TK-10) was 105% and the growth at 10 µM (UO-31) was 87.3%. For the same molecule, the growth at 10 µM (LOX IMVI) was 89.3%, the growth at 10 µM (M14) was 98.6% and the growth at 10 µM (Malme-3M) was 112%. It also gave a growth at 10 µM (SK-MEL-2) of 84%, a growth at 10 µM (UACC-62) of 93.5% and a growth at 10 µM (DU-145) of 137%. It also gave a growth at 10 µM (PC-3) of 89.1%, a growth at 10 µM (SF-268) of 138% and a growth at 10 µM (SF-295) of 88.9%. For the same molecule, the growth at 10 µM (SNB-19) was 94.1%, the growth at 10 µM (SNB-75) was 81.7% and the level, % of control [5] was 86%. The level, % of control [6] was 84%.
